Assays:
[1] = molecular target: Aurora kinase A (Homo sapiens, UniProt O14965, R220K); test: Inhibition of autophosphorylation of aurora-A R220K mutant at T288 in human HCT116 cells after 2 hrs; format: cell-based, HCT-116
Summary of the method: (§1)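 Cells transfected with N-terminal Myc-tagged Aurora-A (wild type or T217E, L215R or R220K mutant, made by Quikchange mutagenesis), then exposed to a range of inhibitor concentrations for 2 h. Lysed in LDS sample buffer, sonicated, boiled, run on LDS-PAGE and blotted to nitrocellulose. Probed with anti-P-T288 (Aurora-A autophosphorylation) and anti-P-histone H3 S10 (Aurora-B substrate) antibodies. Blots quantified and IC50 fitted.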

[2] = system: Mus musculus; test: Volume of distribution in Balb/C mouse at 5 mg/kg, iv and po; format: ADME, organism-based; design: dose 5 mg/kg, route oral; details: in vivo
Summary of the method: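 Female Balb/C mice given 5 mg/kg po or iv in 10% DMSO/5% Tween 20 in saline. Terminal cardiac-puncture plasma taken at 5, 15, 30 min and 1, 2, 4, 6, 24 h. Methanol precipitation with olomoucine internal standard. Analysis by LC/MS (ESI+ MRM).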

[3] = system: HeLa; test: Selectivity ratio of IC50 for aurora-B-mediated histone H3 phosphorylation at S10 in human HeLa cells to IC50 for autophosphorylation of N-terminal Myc tagged aurora-A at T288 in human HeLa cells; format: cell-based
Summary of the method: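 Cells transfected with Myc-tagged Aurora-A (wild type or T217E, L215R, R220K mutants) and treated with inhibitor concentrations for 2 h. Lysed in LDS buffer; SDS-type PAGE and western blot. Blots probed for P-T288 (Aurora-A autophosphorylation) and phospho-histone H3 S10 (Aurora-B substrate). Blots quantified; IC50 derived; ratio taken as H3 IC50 over T288 IC50.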

[4] = molecular target: Aurora kinase A (Homo sapiens, UniProt O14965, L215R); test: Inhibition of autophosphorylation of aurora-A L215R mutant at T288 in human HCT116 cells after 2 hrs; format: cell-based, HCT-116; summary of the method: as §1
[5] = molecular target: T1, Aurora kinase A (Homo sapiens, UniProt O14965); test: Inhibition of autophosphorylation of N-terminal Myc tagged wild type aurora-A at T288 in human HCT116 cells after 2 hrs; format: cell-based, HCT-116; summary of the method: as §1
T1 sequence (O14965 whole entry): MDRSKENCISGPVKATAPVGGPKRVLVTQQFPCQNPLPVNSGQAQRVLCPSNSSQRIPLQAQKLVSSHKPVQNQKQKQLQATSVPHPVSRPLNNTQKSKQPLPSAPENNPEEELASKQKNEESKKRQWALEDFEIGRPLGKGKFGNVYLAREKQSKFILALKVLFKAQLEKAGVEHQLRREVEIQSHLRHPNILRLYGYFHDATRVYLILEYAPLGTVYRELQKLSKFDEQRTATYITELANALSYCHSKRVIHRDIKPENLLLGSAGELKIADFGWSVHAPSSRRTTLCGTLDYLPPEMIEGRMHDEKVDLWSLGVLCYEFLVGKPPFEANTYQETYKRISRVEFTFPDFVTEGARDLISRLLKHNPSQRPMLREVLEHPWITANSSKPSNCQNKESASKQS

[6] = Antiproliferative activity against human MV411 cells; format: functional; details: MV4-11
[7] = Metabolic stability in human liver microsomes at 10 uM after 30 mins; format: ADME
Summary of the method: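 Mixed-gender pooled human liver microsomes (1 mg/mL) incubated with compound at 10 μM plus NADPH 1 mM, UDPGA 2.5 mM and MgCl2 3 mM in 10 mM PBS at 37 °C, for 0 and 30 min. Cofactor-free controls included. Percent remaining measured by LC/MS.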

[8] = molecular target: Aurora kinase B (Homo sapiens, UniProt Q96GD4); test: Inhibition of N-terminal Myc tagged aurora-B-mediated histone H3 phosphorylation at S10 in human HCT116 cells after 2 hrs; format: cell-based, HCT-116; summary of the method: as §1
[9] = Metabolic stability in CD1 mouse liver microsomes at 10 uM after 30 mins; format: ADME, Microsome
Summary of the method: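 Compound at 10 μM incubated with male CD1 mouse liver microsomes (1 mg/mL protein) plus NADPH 1 mM, UDPGA 2.5 mM and MgCl2 3 mM in 10 mM PBS at 37 °C, for 0 and 30 min. Controls omit cofactors. Percent remaining measured by LC/MS.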

Chain of Aurora kinase A (Homo sapiens, UniProt O14965, R220K) (O14965 whole entry I57V/R220K): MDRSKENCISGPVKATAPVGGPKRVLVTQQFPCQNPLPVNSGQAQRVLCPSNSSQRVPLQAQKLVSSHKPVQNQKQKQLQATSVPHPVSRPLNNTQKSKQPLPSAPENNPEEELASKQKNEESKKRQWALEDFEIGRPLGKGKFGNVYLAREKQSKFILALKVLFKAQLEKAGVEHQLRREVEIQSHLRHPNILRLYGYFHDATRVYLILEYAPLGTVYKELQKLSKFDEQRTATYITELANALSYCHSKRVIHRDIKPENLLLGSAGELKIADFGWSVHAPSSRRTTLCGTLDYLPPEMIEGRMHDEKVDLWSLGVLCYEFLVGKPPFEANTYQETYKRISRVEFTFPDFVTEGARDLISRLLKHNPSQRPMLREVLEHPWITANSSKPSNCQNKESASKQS
Chain of Aurora kinase A (Homo sapiens, UniProt O14965, L215R) (O14965 whole entry I57V/L215R): as the sequence (O14965 whole entry I57V/R220K) above, with L215R, K220R counted along it
Chain of Aurora kinase B (Q96GD4 whole entry): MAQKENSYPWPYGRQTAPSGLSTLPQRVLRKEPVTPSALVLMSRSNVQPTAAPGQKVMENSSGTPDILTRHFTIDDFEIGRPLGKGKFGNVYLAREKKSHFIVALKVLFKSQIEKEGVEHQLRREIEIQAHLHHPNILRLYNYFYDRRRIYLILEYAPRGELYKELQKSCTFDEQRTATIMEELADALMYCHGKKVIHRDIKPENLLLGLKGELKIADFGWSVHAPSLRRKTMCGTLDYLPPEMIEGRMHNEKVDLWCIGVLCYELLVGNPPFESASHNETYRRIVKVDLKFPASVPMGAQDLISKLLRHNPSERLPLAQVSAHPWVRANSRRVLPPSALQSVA

Compound `Cc1nn(C)cc1-c1nc2c(Oc3ccc(C(=O)Nc4ccccc4)cc3)c(Cl)cnc2[nH]1` has an IC50 [1] of 27 nM, a Vd [2] of 1.8 L/kg and a Ratio IC50 [3] of 480. For the same compound, the IC50 [4] was 27 nM, the IC50 [5] was 29 nM and the GI50 [6] was 299 nM. The metabolized at 0.5 h, 10 µM [7] was 9%, the IC50 [8] was 24600 nM and the metabolized at 0.5 h, 10 µM [9] was 22%.
